Screening data as filed in PubChem BioAssay.
Only a selection was taken, and hits are over-represented in it overall.
bCat KO growth: beta-catenin-lacking colon tumor cell growth suppression | HCT116 beta-catenin knockout viability, CellTiter-Glo, 60 h; stronger effect = lower value | viability, % at 10 µM | hit rate 1.5% among 140,000 | AID 818;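 active means viability at or under a set limit, the compound median less 4 SD, cut at about 6% in these data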
H69AR inhibit: growth inhibitors of human H69AR lung tumor cells; AID 598; H69AR lung tumor viability, ATP luminescence, 72 h; stronger effect = lower value; hit rate 6% among 85,000; viability, % at 10 µM;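 active means viability at or below 40%; inactive means viability above 40%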;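 further: multidrug resistant small cell line overexpressing MRP-1 efflux transporter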
HUVEC prolif 384: human endothelial cell proliferation inhibition; HUVEC proliferation, CellTiter-Glo luminescence, 72 h; stronger effect = lower value; viability, % at 10 µM (by protocol); hit rate 1.1% among 86,000;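 active means viability at or below 30%; inactive means viability above 30%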
HCT116 PTEN-null: growth suppressors of cells with PTEN tumor suppressor deletion; HCT116 PTEN-null viability, CellTiter-Glo, 60 h; stronger effect = lower value; viability, % at 10 µM; hit rate 1.2% among 140,000;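 active means viability at or below a set limit, 4 SD under the median of all tested compounds, cut at about 3.7% in these data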;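 further: PTEN knockout HCT116 line with beta catenin targeted HCT116 as companion control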
Fibroblast inh: blocks proliferation of human lung fibroblasts. viability, % at 10 µM. AID 719. LL 47 human lung fibroblast viability, ATP luminescence; stronger effect = lower value. hit rate 1.1% among 85,000;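 active means viability at or below 50% in the single dose screen; inactive means viability above 50%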;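 further: compound exposure lasted 72 h before the ATP readout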
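Test system: LL 47 human lung fibroblasts / Quantity: 1,150 cells in each well / Medium: IMEM growth medium with 15% fetal bovine serum / Incubation: 72 h compound exposure at 37 °C after overnight plating / Detection: CellTiter-Glo luminescence measuring cellular ATP / Read-out: % viability versus median cells-only luminescence / Benchmarks: cell-only wells, no compound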
A number is an active result; - = inactive; . = no result shown.

SMILES	bCat KO growth	H69AR inhibit	HUVEC prolif 384	HCT116 PTEN-null	Fibroblast inh
COc1cc(NS(=O)(=O)c2ccc(NC(=O)/C(=C\c3ccccc3OC)NC(=O)c3ccccc3)cc2)nc(OC)n1	-	.	.	-	.
CC(=O)Nc1cccc(-c2nnc(SCC(=O)n3c4c(c5ccccc53)CCCC4)n2C)c1	-	-	-	-	-
Cc1c(C(=O)Nc2ccc3oc(-c4cccnc4)nc3c2)oc2ccccc12	-	3.4	-	-	15
CCc1nc(SCC(=O)N2CCCc3ccccc32)c2oc3ccccc3c2n1	-	-	-	-	-
CC(/C=N/NC(=O)Cn1cnc2c1c(=O)n(C)c(=O)n2C)=C\c1ccccc1	-	.	.	-	.
Cc1cc(NC(=O)c2ccc(S(=O)(=O)N3CCCC3)cc2)nc2c1c(=O)oc1ccccc12	-	18.4	-	-	-
O=C(/C=C/c1ccccc1)c1ccccn1	5.7	.	.	-	.
Cc1ccc(S(=O)(=O)Cc2ccc(C(=O)N3CCN(c4ccc(F)cc4)CC3)o2)cc1	-	20	-	-	-
Cc1ccc(-n2[nH]c(C)c(CCC#N)c2=O)cc1	-	.	.	-	.
O=C(COC(=O)c1cc(=O)c2ccccc2o1)Nc1ccc2ccccc2c1	-	.	.	-	.
Cc1cc(C)c(C)c(S(=O)(=O)N2CCN(C(=O)c3cc(=O)[nH]c4ccccc34)CC2)c1C	-	11.7	-	-	-
O=C(CSc1ncnc2c1cnn2Cc1ccccc1)Nc1ccc2c(c1)OCCO2	-	34	-	-	-
COc1ccc(-c2cc(-c3c(O)c(OC)c4occc4c3OC)[nH]n2)cc1OC	-	26	-	-	-
Nc1c(S(=O)(=O)c2cccs2)c2nc3ccccc3nc2n1/N=C/c1cccc(O)c1	2.7	4.0	4.9	2.2	-
CCOC(=O)c1cccc2c(=O)c(C(=O)c3ccc(Cl)cc3)c(C(=O)OC)[nH]c12	-	.	.	-	.
N#CC1=C(N)N(c2ccccc2)C(c2cccc([N+](=O)[O-])c2)C1(C#N)C#N (configuration not stated)	-	10	-	-	-
O=C(c1cc(-c2ccncc2)nc2ccccc12)N1CCN(S(=O)(=O)/C=C/c2ccccc2)CC1	-	-	-	-	-
O=c1cc(CN2CCN(c3cccc(Cl)c3)CC2)c2cc(O)c(-c3ccccc3)cc2o1	-	.	.	-	.
O=C(Cc1n[nH]c(=O)c2ccccc12)OCC(=O)c1ccc2c(c1)OCCO2	-	24	-	-	-
CC(=O)c1ccc(NC(=S)N(C)C2CCN(C)CC2)cc1	-	.	.	-	.
CCN(CCCNC(=O)C1CCC(=O)N1C(C)C)c1cccc(C)c1 (configuration not stated)	-	-	-	-	-
Cc1cc(C)c2nc(N3CCC(C(=O)NCCCN4CCCCC4)CC3)sc2c1	3.1	-	4.0	2.3	2.7
Cc1ccc(NC(=O)C2CCN(S(C)(=O)=O)CC2)cc1	-	-	-	-	-
O=C(NCc1ccccc1F)C1CCCN(C(=O)NC2CCCCC2)C1 (configuration not stated)	-	-	-	-	-
Cc1cc(C)n(C(=O)CNc2ccc(C)c(C)c2)n1	0.9	-	-	1.4	-
SMILES	bCat KO growth	H69AR inhibit	HUVEC prolif 384	HCT116 PTEN-null	Fibroblast inh
Cc1cc(SCC#N)n2nc(C)c(-c3ccccc3)c2n1	-	26	-	-	-
NS(=O)(=O)c1ccc(CCNC(=O)COC(=O)C2CCCN2C(=O)c2cccs2)cc1 (configuration not stated)	-	-	-	-	-
COCCn1nnnc1C(c1cc2cc(C)ccc2[nH]c1=O)N1CCCCCC1 (configuration not stated)	-	-	-	-	-
Cc1cc(C)n(-c2ccc(C(=O)Nc3cc(S(=O)(=O)N(C)C)ccc3Cl)cc2)n1	-	.	.	-	.
CCc1nn2c(=O)cc(CSc3nc4sc5c(c4c(=O)n3C)CCCC5)nc2s1	.	-	-	.	-
CCOC(=O)c1cnc(SCc2nc(N)nc(Nc3ccc(F)cc3)n2)nc1N	-	36.5	-	-	-
CC(=O)Nc1nc(-c2ccccc2)nc(-c2ccccc2OC(C)=O)n1	-	24	-	-	.
O=C(Nc1ccccc1)c1ccc(-c2ccc(Br)cc2)o1	-	-	-	-	-
CCCC(=O)Nc1nc2ccc(NC(=O)c3ccc(Br)o3)cc2s1	-	-	-	-	-
CCOc1ccc(C(CC(=O)O)NC(=O)C23CC4CC(CC(C4)C2)C3)cc1 (configuration not stated)	-	-	-	-	-
Cc1ccc(-c2cc(C(=O)N3CCN(c4ncccn4)CC3)c3ccccc3n2)cc1	-	11	-	-	.
Cc1c(C(=O)Nc2ccc3c(c2)OCCO3)sc2nc(-c3ccccc3)cn12	-	37.8	-	-	-
CS(=O)(=O)N1CCC(C(=O)Nc2ccc(Oc3ccccc3)cc2)CC1	-	31.9	-	-	-
Cn1c(N)c(C(=O)c2ccc(C#N)cc2)c(=O)n(C)c1=O	-	.	.	-	.
COc1ccc(C(=O)C(CCCCC(CN(C)C)C(=O)c2ccc(OC)cc2)CN(C)C)cc1 (configuration not stated)	-	.	.	-	.
Cc1cccc(S(=O)(=O)c2c(N)n(/N=C/c3cccnc3)c3nc4ccccc4nc23)c1	-	33	-	-	-
O=S(=O)(NCCn1ccc2ccccc21)c1ccccc1	-	-	-	-	-
CCOc1ccccc1NC(=O)Cn1nnc(-c2ccc(OCC)c(OCC)c2)n1	2.0	3.5	-	2.8	-
CCOC(=O)C1CCN(Cc2ccc(O)c3ncccc23)CC1	3.0	1.1	-	1.9	-
Cc1c(O)c2c(=O)n(-c3ccccc3)c(-c3ccccc3)cc2oc1=O	-	.	.	-	.
CN(C)S(=O)(=O)c1ccc(C(=O)Nc2nnc(SCc3cccc(F)c3)s2)cc1	-	.	.	-	.
CC(C)Oc1cccc(-c2cc(C(=O)N3CCN(c4ncccn4)CC3)c3ccccc3n2)c1	-	15	-	-	-
N=c1c(-c2nc3ccccc3[nH]2)cc(C(=O)c2cccs2)nn1-c1ccccc1	-	5.4	-	-	-
CC(C)C(NS(=O)(=O)c1cccs1)C(=O)NCc1ccc2c(c1)OCO2 (configuration not stated)	-	-	-	-	-
CCc1n[nH]c(=S)n1/N=C/c1cc(Br)c(OC)cc1OC	-	.	.	-	.
SMILES	bCat KO growth	H69AR inhibit	HUVEC prolif 384	HCT116 PTEN-null	Fibroblast inh
CCNC(=O)Cn1c(=O)c2c(ncn2Cc2ccccc2)n(Cc2ccccc2)c1=O	-	-	-	-	-
CC1CC(C)CN(CC(C)(C)NS(=O)(=O)c2ccc(Cl)cc2)C1 (configuration not stated)	-	.	.	-	.
COc1cccc(C2C3=C(CCCC3=O)Nc3nc4ccccc4n32)c1OC (configuration not stated)	.	-	-	.	-
CCn1c(=O)cc(SCC(=O)NCc2ccccn2)c2ccccc21	-	-	-	-	-
Cc1cc(Nc2ccc3c(c2)OCCO3)c2cc(Cl)ccc2n1	-	.	.	-	.
Cc1cc(NCCN2CCOCC2)n2ncc(-c3ccccc3)c2n1	-	25.4	-	-	-
O=C1C=C(c2cccs2)C[C@H](c2ccccc2)[C@H]1n1nnc([N+](=O)[O-])n1	4.9	.	.	-	.
Cc1onc(-c2ccccc2Cl)c1C(=O)N1CCN(c2cccc(Cl)c2)CC1	-	28.3	-	-	-
CC1(C)Cc2c(C#N)c(OCC(=O)c3ccc(Cl)cc3)nc(-c3ccco3)c2CO1	-	-	-	-	42
